Measured values: ChEMBL document CHEMBL1165943, “Design and synthesis of new anticancer pyrimidines with multiple-kinase inhibitory effect” (Bioorg Med Chem, 2010)

Assays:
[1] = test system: M14; experiment: Cytotoxicity against human M14 cells assessed as cell growth at 0.01 uM after 48 hrs by sulforhodamine B assay; assay type: functional; conditions: M14, 48 h, read-out: Activity
[2] = test system: NCI-H522; experiment: Cytotoxicity against human NCI-H522 cells assessed as cell growth at 0.01 uM after 48 hrs by sulforhodamine B assay; assay type: functional; conditions: NCI-H522, 48 h, read-out: Activity
[3] = test system: OVCAR-4; experiment: Cytotoxicity against human OVCAR4 cells assessed as cell growth at 0.01 uM after 48 hrs by sulforhodamine B assay; assay type: functional; conditions: OVCAR-4, 48 h, read-out: Activity
[4] = test system: LOX IMVI; experiment: Cytotoxicity against human LOXIMVI cells assessed as cell growth at 10 uM after 48 hrs by sulforhodamine B assay; assay type: functional; conditions: read-out: Activity
[5] = test system: KM12; experiment: Cytotoxicity against human KM12 cells assessed as cell growth at 0.001 uM after 48 hrs by sulforhodamine B assay; assay type: functional; conditions: KM12, 48 h, read-out: Activity
[6] = test system: IGROV-1; experiment: Cytotoxicity against human IGROV1 cells assessed as cell growth at 100 nM after 48 hrs by sulforhodamine B assay; assay type: functional; conditions: IGROV-1, 48 h, read-out: Activity
[7] = test system: MDA-MB-435; experiment: Cytotoxicity against human MDA-MB-435 cells assessed as cell growth at 0.001 uM after 48 hrs by sulforhodamine B assay; assay type: functional; conditions: MDA-MB-435, 48 h, read-out: Activity
[8] = test system: TK-10; experiment: Cytotoxicity against human TK10 cells assessed as cell growth at 100 nM after 48 hrs by sulforhodamine B assay; assay type: functional; conditions: TK-10, 48 h, read-out: Activity
[9] = test system: EKVX; experiment: Cytotoxicity against human EKVX cells assessed as cell growth at 0.01 uM after 48 hrs by sulforhodamine B assay; assay type: functional; conditions: read-out: Activity
[10] = test system: T47D; experiment: Cytotoxicity against human T47D cells assessed as cell growth at 100 nM after 48 hrs by sulforhodamine B assay; assay type: functional; conditions: read-out: Activity
[11] = test system: MOLT-4; experiment: Cytotoxicity against human MOLT4 cells assessed as cell growth at 0.001 uM after 48 hrs by sulforhodamine B assay; assay type: functional; conditions: MOLT-4, 48 h, read-out: Activity
[12] = test system: SK-OV-3; experiment: Cytotoxicity against human SKOV3 cells assessed as cell growth at 10 uM after 48 hrs by sulforhodamine B assay; assay type: functional; conditions: SK-OV-3, 48 h, read-out: Activity
[13] = test system: A498; experiment: Cytotoxicity against human A498 cells assessed as cell growth at 1 uM after 48 hrs by sulforhodamine B assay; assay type: functional; conditions: A498, 48 h, read-out: Activity
Outline: (§1)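 Cells grown in RPMI 1640 with 5% FBS and 2 mM L-glutamine, seeded at 5,000–40,000 cells/well by doubling time. Time-zero plates TCA-fixed after 24 h. Five concentrations (10-fold or half-log dilutions from DMSO stock) added; 48 h at 37 °C, 5% CO2. Cold TCA fixation (final 10%, 60 min, 4 °C), 0.4% SRB stain, dye solubilized in 10 mM trizma base, A515.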

[14] = test system: Malme-3M; experiment: Cytotoxicity against human MALME-3M cells assessed as cell growth at 10 uM after 48 hrs by sulforhodamine B assay; assay type: functional; conditions: read-out: Activity
[15] = test system: IGROV-1; experiment: Growth inhibition of human IGROV1 cells after 48 hrs by sulforhodamine B assay; assay type: functional, cell-based; conditions: IGROV-1, 48 h; for CC50: read-out: LC50 (the source's name)
Outline: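 Cells grown in RPMI 1640 with 5% FBS and 2 mM L-glutamine, seeded at 5,000–40,000 cells/well according to doubling time. After 24 h, time-zero plates are TCA-fixed. Five concentrations (10-fold or ½log dilutions, DMSO stocks) are applied for 48 h at 37 °C, 5% CO₂. Cells are TCA-fixed, SRB-stained and read at 515 nm. IC₅₀ is taken from [(Ti−Tz)/(C−Tz)]×100 = 50.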

[16] = test system: HT-29; experiment: Cytotoxicity against human HT-29 cells assessed as cell growth at 0.01 uM after 48 hrs by sulforhodamine B assay; assay type: functional; conditions: HT-29, 48 h, read-out: Activity
[17] = test system: OVCAR-3; experiment: Cytotoxicity against human OVCAR-3 cells assessed as cell growth at 1 uM after 48 hrs by sulforhodamine B assay; assay type: functional; conditions: OVCAR-3, 48 h, read-out: Activity
[18] = test system: EKVX; experiment: Cytotoxicity against human EKVX cells assessed as cell growth at 1 uM after 48 hrs by sulforhodamine B assay; assay type: functional; conditions: read-out: Activity
[19] = test system: MDA-MB-435; experiment: Cytotoxicity against human MDA-MB-435 cells assessed as cell growth at 10 uM after 48 hrs by sulforhodamine B assay; assay type: functional; conditions: MDA-MB-435, 48 h, read-out: Activity
[20] = test system: DU-145; experiment: Cytotoxicity against human DU145 cells assessed as cell growth at 1 uM after 48 hrs by sulforhodamine B assay; assay type: functional; conditions: DU-145, 48 h, read-out: Activity
[21] = test system: COLO 205; experiment: Cytotoxicity against human COLO205 cells assessed as cell growth at 10 uM after 48 hrs by sulforhodamine B assay; assay type: functional; conditions: COLO 205, 48 h, read-out: Activity; outline: as §1
[22] = test system: NCI-H322M; experiment: Cytotoxicity against human NCI-H322M cells assessed as cell growth at 0.001 uM after 48 hrs by sulforhodamine B assay; assay type: functional; conditions: read-out: Activity
[23] = test system: NCI-H322M; experiment: Cytotoxicity against human NCI-H322M cells assessed as cell growth at 10 uM after 48 hrs by sulforhodamine B assay; assay type: functional; conditions: read-out: Activity
[24] = test system: CAKI-1; experiment: Growth inhibition of human Caki1 cells after 48 hrs by sulforhodamine B assay; assay type: functional, cell-based; conditions: CAKI-1, 48 h
Outline: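 Five-dose SRB assay. Cells in RPMI 1640 with 5% FBS and 2 mM L-glutamine were seeded at 5,000–40,000 cells/well, with a TCA-fixed time-zero plate (Tz) taken at 24 h. Compound stocks were in DMSO, serially diluted 10-fold or ½-log to five concentrations, and incubated 48 h at 37 °C. Plates were stained with SRB and read at 515 nm. IC₅₀ was taken where [(Ti−Tz)/(C−Tz)]×100 = 50.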

[25] = test system: NCI/ADR-RES; experiment: Cytotoxicity against human NCI/ADR-RES cells assessed as cell growth at 0.001 uM after 48 hrs by sulforhodamine B assay; assay type: functional; conditions: read-out: Activity
[26] = test system: SK-MEL-5; experiment: Cytotoxicity against human SK-MEL-5 cells assessed as cell growth at 100 nM after 48 hrs by sulforhodamine B assay; assay type: functional; conditions: SK-MEL-5, 48 h, read-out: Activity
[27] = test system: LOX IMVI; experiment: Cytotoxicity against human LOXIMVI cells assessed as cell growth at 100 nM after 48 hrs by sulforhodamine B assay; assay type: functional; conditions: read-out: Activity
[28] = test system: EKVX; experiment: Cytotoxicity against human EKVX cells assessed as cell growth at 10 uM after 48 hrs by sulforhodamine B assay; assay type: functional; conditions: read-out: Activity
[29] = test system: HOP-62; experiment: Cytotoxicity against human HOP62 cells assessed as cell growth at 10 uM after 48 hrs by sulforhodamine B assay; assay type: functional; conditions: HOP-62, 48 h, read-out: Activity
[30] = test system: OVCAR-3; experiment: Cytotoxicity against human OVCAR-3 cells assessed as cell growth at 10 uM after 48 hrs by sulforhodamine B assay; assay type: functional; conditions: OVCAR-3, 48 h, read-out: Activity
[31] = test system: UO-31; experiment: Cytotoxicity against human UO31 cells assessed as cell growth at 0.001 uM after 48 hrs by sulforhodamine B assay; assay type: functional; conditions: UO-31, 48 h, read-out: Activity
[32] = test system: IGROV-1; experiment: Cytotoxicity against human IGROV1 cells assessed as cell growth at 0.001 uM after 48 hrs by sulforhodamine B assay; assay type: functional; conditions: IGROV-1, 48 h, read-out: Activity

Row | SMILES | growth at 0.01 µM [1] [%] | growth at 0.01 µM [2] [%] | growth at 0.01 µM [3] [%] | growth at 10 µM [4] [%] | growth at 0.001 µM [5] [%] | growth at 0.1 µM [6] [%] | growth at 0.001 µM [7] [%] | growth at 0.1 µM [8] [%] | growth at 0.01 µM [9] [%] | growth at 0.1 µM [10] [%] | growth at 0.001 µM [11] [%] | growth at 10 µM [12] [%] | growth at 1 µM [13] [%] | growth at 10 µM [14] [%] | GI50 [15] [µM] | IC50 [15] [µM] | TGI [15] [µM] | CC50 [15] [µM] | growth at 0.01 µM [16] [%] | growth at 1 µM [17] [%] | also measured
1 | CC(=O)Nc1cccc(-c2ccc(-c3ccnc(NC(=O)Nc4cc(C(F)(F)F)cc(C(F)(F)F)c4)n3)cn2)c1.Cl | 92 | 77 | 78 | 4 | 99 | 89 | 97 | 105 | 79 | 42 | 95 | -63 | 41 | -49 | 2.68 | 2.68 | 9.46 | > 100 | 100 | -52 | growth at 1 µM [18]: -20%; growth at 10 µM [19]: -27%; growth at 1 µM [20]: 38%; growth at 10 µM [21]: 3%; growth at 0.001 µM [22]: 91%; growth at 10 µM [23]: -62%; GI50 [24]: 2.37 µM; IC50 [24]: 2.37 µM; LC50 (lethal concentration 50%) [24]: > 100 µM; TGI [24]: 8.34 µM; growth at 0.001 µM [25]: 95%; growth at 0.1 µM [26]: 73%; growth at 0.1 µM [27]: 81%; growth at 10 µM [28]: -7%; growth at 10 µM [29]: -36%; growth at 10 µM [30]: 100%; growth at 0.001 µM [31]: 90%; growth at 0.001 µM [32]: 95%
2 | CC(=O)c1ccccc1-c1ccc(-c2ccnc(NC(=O)Nc3cc(N4CCOCC4)cc(C(F)(F)F)c3)n2)cn1 | 95 | 103 | 108 | 93 | 103 | 87 | 98 | 100 | 94 | 8.3 | 94 | 41 | 83 | 61 | > 100 | 6.18 | > 100 | > 100 | 105 | 70 | growth at 1 µM [18]: 63%; growth at 10 µM [19]: 91%; growth at 1 µM [20]: 19%; growth at 10 µM [21]: 115%; growth at 0.001 µM [22]: 101%; growth at 10 µM [23]: 80%; GI50 [24]: 6.89 µM; IC50 [24]: > 100 µM; LC50 (lethal concentration 50%) [24]: > 100 µM; TGI [24]: > 100 µM; growth at 0.001 µM [25]: 100%; growth at 0.1 µM [26]: 84%; growth at 0.1 µM [27]: 90%; growth at 10 µM [28]: 74%; growth at 10 µM [29]: 19%; growth at 10 µM [30]: 51%; growth at 0.001 µM [31]: 85%; growth at 0.001 µM [32]: 98%
